Laboratory results reported in paper PMC552956 (Nucleic Acids Research, 2005).
Values joined by “and” are separate entries in the source; they are usually repeats but may differ in a detail not shown here. Equal entries are not always repeated. “Also recorded” adds a separate entry of the source.

How the values were obtained:
[1] = target: HIV-1 RT-associated RNase H (Human immunodeficiency virus type 1 group M subtype B, UniProt P04585); test: RNase H activity on fluorescent RNA/DNA hybrid, HIV-1 RT; format: biochemical; conditions: for IC50: IC50 HIV-1 RT; for IC50 / IC50 HIV-1 RT: RNase H activity, triplicate assays
Procedure, shortened: (§1)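 RNase H cleavage of a fluorescent RNA/DNA hybrid was measured with recombinant E. coli-expressed RT (wild-type p66/p51 for HIV-1; same expression system for HIV-2). Test compound, from a 20 mM DMSO stock, was tested in 2-fold dilutions from 100 μM to […]. Fluorescence was read every 40 s over 30 min. Rates came from the linear portion of the curves, and dose–response curves were fitted. Assays were run in triplicate.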

[2] = target: T1, E.coli RNase HI (Escherichia coli, UniProt P0A7Y4); test: RNase H activity on fluorescent RNA/DNA hybrid, E.coli RNase H; format: biochemical; conditions: for IC50: IC50 E.c. Rnase H
T1 sequence (P0A7Y4 1-155): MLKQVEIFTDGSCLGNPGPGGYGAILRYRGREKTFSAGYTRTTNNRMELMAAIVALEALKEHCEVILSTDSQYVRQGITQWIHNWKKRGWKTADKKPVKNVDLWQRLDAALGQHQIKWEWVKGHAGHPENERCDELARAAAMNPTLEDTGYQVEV

[3] = target: T2, human RNase H (Homo sapiens, UniProt O60930); test: RNase H activity on fluorescent RNA/DNA hybrid, human RNase H; format: biochemical
T2 sequence (O60930 1-286): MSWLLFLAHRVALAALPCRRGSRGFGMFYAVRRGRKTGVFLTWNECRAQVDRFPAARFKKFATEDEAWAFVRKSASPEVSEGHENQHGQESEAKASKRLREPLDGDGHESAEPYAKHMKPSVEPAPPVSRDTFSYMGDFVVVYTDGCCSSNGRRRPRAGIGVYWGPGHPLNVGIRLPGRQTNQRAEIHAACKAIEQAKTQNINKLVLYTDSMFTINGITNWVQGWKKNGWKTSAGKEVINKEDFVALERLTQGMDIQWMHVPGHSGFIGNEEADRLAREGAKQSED

[4] = target: HIV-2 RT-associated RNase H (Human immunodeficiency virus type 2 subtype A, UniProt P04584); test: RNase H activity on fluorescent RNA/DNA hybrid, HIV-2 RT; format: biochemical; conditions: for IC50 HIV-2 RT: RNase H activity, triplicate assays
HIV-2 RT-associated RNase H, sequence (P04584 613-1171 limits assumed): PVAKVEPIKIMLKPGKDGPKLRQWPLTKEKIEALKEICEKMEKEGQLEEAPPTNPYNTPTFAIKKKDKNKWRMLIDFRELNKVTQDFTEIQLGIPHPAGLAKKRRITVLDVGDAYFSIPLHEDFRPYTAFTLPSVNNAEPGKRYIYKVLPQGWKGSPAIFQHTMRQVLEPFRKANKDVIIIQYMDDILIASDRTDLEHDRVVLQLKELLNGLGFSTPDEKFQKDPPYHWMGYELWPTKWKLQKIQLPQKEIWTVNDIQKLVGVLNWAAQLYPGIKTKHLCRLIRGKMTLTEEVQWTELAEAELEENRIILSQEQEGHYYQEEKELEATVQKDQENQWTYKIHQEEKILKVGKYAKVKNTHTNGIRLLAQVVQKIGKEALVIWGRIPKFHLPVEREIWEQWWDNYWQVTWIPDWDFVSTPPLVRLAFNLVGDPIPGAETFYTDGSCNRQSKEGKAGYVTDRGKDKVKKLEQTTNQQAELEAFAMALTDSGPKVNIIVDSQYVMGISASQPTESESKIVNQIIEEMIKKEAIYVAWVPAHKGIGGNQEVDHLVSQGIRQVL
HIV-2 RT-associated RNase H, sequence (P04584 613-1051 partner limits assumed): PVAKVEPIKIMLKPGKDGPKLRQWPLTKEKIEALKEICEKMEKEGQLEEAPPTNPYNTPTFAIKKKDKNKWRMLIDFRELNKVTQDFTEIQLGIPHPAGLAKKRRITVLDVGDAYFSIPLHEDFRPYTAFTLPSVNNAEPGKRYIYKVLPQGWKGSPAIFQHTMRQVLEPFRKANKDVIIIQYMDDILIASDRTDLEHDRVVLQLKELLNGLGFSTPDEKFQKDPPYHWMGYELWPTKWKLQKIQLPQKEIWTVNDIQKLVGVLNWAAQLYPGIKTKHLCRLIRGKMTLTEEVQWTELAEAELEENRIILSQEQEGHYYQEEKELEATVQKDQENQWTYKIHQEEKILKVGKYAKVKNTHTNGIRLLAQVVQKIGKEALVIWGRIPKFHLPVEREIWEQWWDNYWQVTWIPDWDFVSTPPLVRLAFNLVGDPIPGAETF
Procedure, shortened: as §1

[5] = target: 12mer RNA/DNA hybrid; test: Surface plasmon resonance binding to immobilized RNA/DNA hybrid; conditions: SPR; for binding to RNA/DNA hybrid substrate: concentration range of 50 nM–10 mM
[6] = tested on: HIV-1 infection; test: Cellular models of HIV-1 infection; format: cell-based
[7] = target: HIV-1 RT RNase H activity (Human immunodeficiency virus type 1 group M subtype B, UniProt P04585); test: HIV-1 RT-catalyzed polypurine tract; format: biochemical; conditions: single concentration of 50 μM
Procedure, shortened: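 Recombinant wild-type p66/p51 HIV-1 RT was expressed in E. coli. The substrate was a 5′[32P]-labeled HIV-1 PPT RNA primer, extended at its 3′ end by five deoxynucleotides, hybridized to its DNA complement. Test compound was diluted from a 20 mM DMSO stock into reaction buffer and tested at 50 μM. Controls were no inhibitor and DMSO alone. PPT hydrolysis products were assessed qualitatively.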

[8] = target: HIV-2 RT DNA polymerase (Human immunodeficiency virus type 2 subtype A, UniProt P04584); test: DNA polymerase activity of HIV-2 RT; format: biochemical; conditions: 50 μM
HIV-2 RT DNA polymerase, sequence (P04584 613-1171 limits assumed): as the sequence (P04584 613-1171 limits assumed) above
HIV-2 RT DNA polymerase, sequence (P04584 613-1051 partner limits assumed): as the sequence (P04584 613-1051 partner limits assumed) above

[9] = target: HIV-1 RT DNA polymerase (Human immunodeficiency virus type 1 group M subtype B, UniProt P04585); test: DNA-dependent DNA polymerase activity of HIV-1 RT; format: biochemical; conditions: single concentration of 50 μM

Structure (SMILES) | IC50 [1] | IC50 ([2]; triplicate assays) | IC50 [3] | IC50 [4] | binding to RNA/DNA hybrid substrate [5] | further results
CC(C)=CCc1ccc(=O)c(O)cc1C(C)C [Nootkatin, 2-hydroxy-5-(3-methyl-2-butenyl)-4-(1-methylethyl)-2,4,6-cycloheptatrien-1-one] | > 100 µM | > 100 µM | 25 µM | > 100 µM |  | 
O=c1cccccc1O [Tropolone, 2-hydroxy-2,4,6-cycloheptatrien-1-one] | > 100 µM | > 100 µM | 3 µM | > 100 µM |  | 
CC[n+]1c(-c2ccccc2)c2cc(N)ccc2c2ccc(N)cc21 [ethidium bromide, reference compound] |  |  |  |  |  | Kd ([5]; read-out: Kd for intercalation into RNA/DNA hybrid, 25°C): ~1.5 µM
CC(C)c1ccccc(=O)c1O [α-Thujaplicin, 2-hydroxy-3-(1-methylethyl)-2,4,6-cycloheptatrien-1-one] | 50 µM | > 100 µM | 12 µM | 33 µM | do not bind | 
CC(C)c1cccc(=O)c(O)c1 [β-Thujaplicin, 2-hydroxy-4-(1-methylethyl)-2,4,6-cycloheptatrien-1-one] | > 100 µM | > 100 µM | > 100 µM | > 100 µM | do not bind | IC50 HIV-1 RT [1]: completely inactive; IC50 E.c. Rnase H ([2]; triplicate assays): completely inactive; IC50 Hu Rnase H ([3]; triplicate assays): completely inactive; IC50 HIV-2 RT [4]: completely inactive
CC(C)c1ccc(O)c(=O)c(O)c1 [β-Thujaplicinol, 2,7-dihydroxy-4-1(methylethyl)-2,4,6-cycloheptatrien-1-one] | 0.2 µM and 0.21 µM | ~50 µM and 50 µM |  | 0.77 µM | do not bind | Ki [1]: 0.2 ± 0.07 µM; mode of inhibition of HIV-1 RT/RNase H ([1]; non-linear fitting): mixed-type inhibition; E.coli RNase H less sensitive than HIV-1 RNase H [2]: ~250 fold; activity in cellular models of HIV-1 infection [6]: inactive; inhibition of PPT processing [7]: almost complete inhibition; inhibition of DNA polymerase activity of HIV-2 RT [8]: without affecting; also recorded: unaffected; inhibition of DNA-dependent DNA polymerase activity of HIV-1 RT [9]: failed to inhibit; also recorded: without affecting; also recorded: do not inhibit; also recorded: unaffected
CC(C)c1ccc(O)c(=O)cc1 [γ-Thujaplicin, 2-hydroxy-5-1(methylethyl)-2,4,6-cycloheptatrien-1-one] | > 100 µM | > 100 µM | 2 µM | > 100 µM |  | IC50 HIV-1 RT [1]: failed to inhibit; IC50 HIV-2 RT [4]: failed to inhibit
